Holding throughout (type): cell-based
In assay [1] the target is Sodium-dependent serotonin transporter (Homo sapiens, UniProt P31645, I179C). In words: Inhibition of human SERT I179C mutant expressed in HEK293 MSR cells assessed as [3H]-5-HT uptake preincubated for 30 mins followed addition of [3H]-5HT and compound for 10 mins by micro-scintillation counter. The method in brief: (§1)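 Cells were transiently transfected (Lipofectamine 2000, 0.2 µg DNA per cm²) and used after 48–60 h. Cells were washed in PBS with Ca/Mg (pH 7.4) and preincubated 30 min with a dilution series. 50–100 nM [3H]5-HT plus inhibitor was then added for 10 min at room temperature.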

For assay [2], the target named is Sodium-dependent serotonin transporter (Homo sapiens, UniProt P31645, W103A). The experiment in a line: Inhibition of human SERT W103A mutant expressed in HEK293 MSR cells assessed as [3H]-5-HT uptake preincubated for 30 mins followed addition of [3H]-5HT and compound for 10 mins by micro-scintillation counter. The method in brief:
as §1

Assay [3] concerns the target Sodium-dependent serotonin transporter (Homo sapiens, UniProt P31645). The experiment in a line: Inhibition of wild-type human SERT expressed in HEK293 MSR cells assessed as [3H]-5-HT uptake preincubated for 30 mins followed addition of [3H]-5HT and compound for 10 mins by micro-scintillation counter. The method in brief: as §1
In assay [4] the target is Sodium-dependent serotonin transporter (Homo sapiens, UniProt P31645, I172M). The experiment in a line: Inhibition of human SERT I172M mutant expressed in HEK293 MSR cells assessed as [3H]-5-HT uptake preincubated for 30 mins followed addition of [3H]-5HT and compound for 10 mins by micro-scintillation counter. The method in brief: as §1

This note sets out measurements from ChEMBL document CHEMBL3797162, “Synthesis and inhibitory evaluation of 3-linked imipramines for the exploration of the S2 site of the human serotonin transporter” (Bioorg Med Chem, 2016).

Sodium-dependent serotonin transporter (Homo sapiens, UniProt P31645, W103A), sequence (P31645 whole entry W103A): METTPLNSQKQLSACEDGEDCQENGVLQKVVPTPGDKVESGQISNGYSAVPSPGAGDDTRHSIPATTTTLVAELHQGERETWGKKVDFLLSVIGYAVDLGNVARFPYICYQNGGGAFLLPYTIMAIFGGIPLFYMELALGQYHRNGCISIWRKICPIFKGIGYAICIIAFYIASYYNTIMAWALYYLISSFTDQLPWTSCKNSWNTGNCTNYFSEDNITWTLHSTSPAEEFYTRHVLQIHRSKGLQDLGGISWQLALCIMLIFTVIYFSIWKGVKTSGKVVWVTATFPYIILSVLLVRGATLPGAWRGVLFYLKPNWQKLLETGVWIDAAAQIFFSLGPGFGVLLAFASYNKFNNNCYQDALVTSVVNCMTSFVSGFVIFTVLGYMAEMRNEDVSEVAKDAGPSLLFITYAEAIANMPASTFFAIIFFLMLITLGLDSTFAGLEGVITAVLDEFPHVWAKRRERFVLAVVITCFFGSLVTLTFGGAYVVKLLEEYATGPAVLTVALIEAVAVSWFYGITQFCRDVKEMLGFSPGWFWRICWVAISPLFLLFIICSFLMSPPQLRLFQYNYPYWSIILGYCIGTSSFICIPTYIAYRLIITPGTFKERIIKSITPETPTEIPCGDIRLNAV
Sodium-dependent serotonin transporter (Homo sapiens, UniProt P31645), sequence (P31645 whole entry): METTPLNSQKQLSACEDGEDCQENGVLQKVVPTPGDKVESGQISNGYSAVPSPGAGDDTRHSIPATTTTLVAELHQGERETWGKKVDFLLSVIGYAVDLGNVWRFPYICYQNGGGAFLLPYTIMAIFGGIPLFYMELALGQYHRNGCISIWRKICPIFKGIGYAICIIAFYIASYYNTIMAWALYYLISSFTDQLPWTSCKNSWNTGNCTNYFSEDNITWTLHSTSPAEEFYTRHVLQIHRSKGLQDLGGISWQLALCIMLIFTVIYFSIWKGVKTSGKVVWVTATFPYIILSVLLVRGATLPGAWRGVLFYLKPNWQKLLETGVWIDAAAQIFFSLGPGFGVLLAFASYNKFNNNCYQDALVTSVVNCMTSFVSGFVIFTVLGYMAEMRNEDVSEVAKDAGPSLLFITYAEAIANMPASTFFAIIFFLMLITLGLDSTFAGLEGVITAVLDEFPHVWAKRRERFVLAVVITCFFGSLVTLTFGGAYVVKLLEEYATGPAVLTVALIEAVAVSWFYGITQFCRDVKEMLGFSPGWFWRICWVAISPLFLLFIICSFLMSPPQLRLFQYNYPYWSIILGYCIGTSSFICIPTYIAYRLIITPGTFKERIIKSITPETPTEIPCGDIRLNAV
Sodium-dependent serotonin transporter (Homo sapiens, UniProt P31645, I179C), sequence (P31645 whole entry I179C): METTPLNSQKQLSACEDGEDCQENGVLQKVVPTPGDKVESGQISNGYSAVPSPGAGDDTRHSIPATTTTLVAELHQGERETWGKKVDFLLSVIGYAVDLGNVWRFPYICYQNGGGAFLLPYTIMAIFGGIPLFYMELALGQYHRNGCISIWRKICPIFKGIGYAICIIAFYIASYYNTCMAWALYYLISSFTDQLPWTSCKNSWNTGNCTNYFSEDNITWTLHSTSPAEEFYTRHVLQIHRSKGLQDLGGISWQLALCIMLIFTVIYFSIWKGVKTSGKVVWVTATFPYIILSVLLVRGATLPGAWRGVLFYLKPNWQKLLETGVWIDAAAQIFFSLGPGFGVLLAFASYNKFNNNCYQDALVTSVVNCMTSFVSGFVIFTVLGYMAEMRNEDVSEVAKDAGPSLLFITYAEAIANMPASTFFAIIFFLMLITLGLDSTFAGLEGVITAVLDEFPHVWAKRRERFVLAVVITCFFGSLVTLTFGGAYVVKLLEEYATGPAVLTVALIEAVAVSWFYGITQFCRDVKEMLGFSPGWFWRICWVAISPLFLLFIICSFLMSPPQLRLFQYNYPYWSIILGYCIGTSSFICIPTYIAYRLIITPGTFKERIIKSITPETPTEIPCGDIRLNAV
Sodium-dependent serotonin transporter (Homo sapiens, UniProt P31645, I172M), sequence (P31645 whole entry I172M): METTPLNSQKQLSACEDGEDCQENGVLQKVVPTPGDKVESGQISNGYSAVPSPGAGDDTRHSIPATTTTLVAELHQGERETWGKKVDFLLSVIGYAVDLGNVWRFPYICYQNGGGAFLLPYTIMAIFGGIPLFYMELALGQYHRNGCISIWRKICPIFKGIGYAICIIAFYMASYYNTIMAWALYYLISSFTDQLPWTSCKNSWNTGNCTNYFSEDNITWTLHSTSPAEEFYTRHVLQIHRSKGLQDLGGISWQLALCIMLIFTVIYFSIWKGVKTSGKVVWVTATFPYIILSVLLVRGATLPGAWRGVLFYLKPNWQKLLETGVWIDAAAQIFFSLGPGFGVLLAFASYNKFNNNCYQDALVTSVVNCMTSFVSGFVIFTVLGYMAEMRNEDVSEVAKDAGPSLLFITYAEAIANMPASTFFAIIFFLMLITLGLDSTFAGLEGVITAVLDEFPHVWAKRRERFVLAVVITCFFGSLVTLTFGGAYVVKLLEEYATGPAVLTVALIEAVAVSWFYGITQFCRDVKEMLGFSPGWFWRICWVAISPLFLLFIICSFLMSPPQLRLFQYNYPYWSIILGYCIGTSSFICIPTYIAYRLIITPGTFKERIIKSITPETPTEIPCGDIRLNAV

Broadly, the Ki is the dissociation constant of the complex between target and ligand, obtained from inhibition or displacement. As a reminder, the IC50 is the concentration that gives 50% inhibition. Take `CN(C)CCCN1c2ccccc2CCc2ccc(C#CCO)cc21`: the Ki in assay [1] was 35 nM; in assay [3], 150 nM; in assay [4], 2600 nM. Besides, the half-maximal inhibitory concentration (IC50) in assay [2] was found to be 60 nM.
Consider `CN(C)CCCN1c2ccccc2CCc2ccc(C#CCOCc3cccc4ccccc34)cc21`, for which the figures for the Ki in assay [1], in assay [3] and in assay [4] were 280 nM, 590 nM and 5400 nM, respectively. The concentration for half-maximal inhibition (IC50) in assay [2] came out at 340 nM.
Regarding `C#Cc1ccc2c(c1)N(CCCN(C)C)c1ccccc1CC2`, the inhibition constant Ki came out at 27 nM in assay [1], 220 nM in assay [3] and 2400 nM in assay [4]. The concentration for half-maximal inhibition (IC50) in assay [2] came out at 40 nM.
Turning to `CN(C)CCCN1c2ccccc2CCc2ccc(C#CCOCCOCCOc3cccc4ccccc34)cc21`, the values for the inhibition constant Ki in assay [1], in assay [3] and in assay [4] were 450 nM, 6500 nM and 6400 nM, respectively. Besides, in assay [2], the IC50 worked out at 420 nM.
Regarding `CN(C)CCCN1c2ccccc2CCc2ccc(C#CCOCCOc3cccc4ccccc34)cc21`, the results for the inhibition constant Ki in assay [1], in assay [3] and in assay [4] were 1800 nM, 3500 nM and 8000 nM, respectively. The IC50 in assay [2] amounted to 4800 nM.
In the case of `CN(C)CCCN1c2ccccc2CCc2ccc(C#CCOCCCOc3cccc4ccccc34)cc21`, the inhibition constant Ki in assay [1] is 1200 nM; in assay [3], 3500 nM; in assay [4] it was 27000 nM. Further, the IC50 in assay [2] stood at 940 nM.
With `CN(C)CCCN1c2ccccc2CCc2ccc(C#CCOCCOc3ccc4ccccc4c3)cc21`, the Ki in assay [1] turned out to be 640 nM; in assay [3] it was 1500 nM; in assay [4] it was 2000 nM. Moreover, in assay [2], the IC50 is 440 nM.
For the compound `CN(C)CCCN1c2ccccc2CCc2ccc(C#CCOCCCN3c4ccccc4CCc4ccccc43)cc21`, the inhibition constant Ki in assay [1] stood at 1600 nM; in assay [3], 13000 nM; in assay [4], 16000 nM. Besides, the IC50 in assay [2] is 1600 nM.
Turning to `CN(C)CCCN1c2ccccc2CCc2ccc(CCCOCCCOCCCN3c4ccccc4CCc4ccccc43)cc21`, the inhibitory constant (Ki) was 640 nM in assay [1], 5900 nM in assay [3] and 11000 nM in assay [4]. Moreover, the concentration for half-maximal inhibition (IC50) in assay [2] was determined as 840 nM.
With `CN(C)CCCN1c2ccccc2CCc2ccc(CCCOCCCN3c4ccccc4CCc4ccccc43)cc21`, the inhibition constant Ki came out at 330 nM in assay [1], 6300 nM in assay [3] and 15000 nM in assay [4]. For the same compound, the IC50 in assay [2] is 270 nM.
With `CN(C)CCCN1c2ccccc2CCc2ccc(CCCOCc3cccc4ccccc34)cc21`, the inhibitory constant (Ki) stood at 290 nM in assay [1], 620 nM in assay [3] and 5000 nM in assay [4]. In assay [2], the IC50 turned out to be 610 nM.
Regarding `CN(C)CCCN1c2ccccc2CCc2ccc(C#CCOCCOCCSc3cccc4ccccc34)cc21`, the Ki was 500 nM in assay [1], 2000 nM in assay [3] and 19000 nM in assay [4]. Besides, in assay [2], the IC50 was determined as 560 nM.
`CN(C)CCCN1c2ccccc2CCc2ccc(CCCOCCOCCc3cccc4ccccc34)cc21`: the values for the inhibitory constant (Ki) in assay [1], in assay [3] and in assay [4] were 360 nM, 1000 nM and 6700 nM, respectively. For the same compound, the 50% inhibitory concentration (IC50) in assay [2] came out at 280 nM.
Turning to `CN(C)CCCN1c2ccccc2CCc2ccc(CCCOCCCOc3cccc4ccccc34)cc21`, the inhibition constant Ki in assay [1] was 620 nM; in assay [3] it was 1200 nM; in assay [4] it was 9400 nM. Moreover, the IC50 in assay [2] came to 600 nM.
The corresponding values for `CN(C)CCCN1c2ccccc2CCc2ccc(CCCOCCOc3cccc4ccccc34)cc21` are 270 nM, 600 nM, 2700 nM and 280 nM.
For the compound `CN(C)CCCN1c2ccccc2CCc2ccc(C#CCOCCOCCc3cccc4ccccc34)cc21`, the figures for the inhibition constant (Ki) in assay [1], in assay [3] and in assay [4] were 540 nM, 1100 nM and 5200 nM, respectively. The IC50 in assay [2] was 300 nM.
As for `CN(C)CCCN1c2ccccc2CCc2ccc(C#CCOCCCOCCCN3c4ccccc4CCc4ccccc43)cc21`, the inhibition constant Ki in assay [1] was determined as 2800 nM; in assay [3], 11000 nM; in assay [4] it was 10000 nM. The IC50 in assay [2] turned out to be 4100 nM.
